The chains are these.
B1: tRNA (parent)
chain: GUUCCGUUGGCGUAAUGGUAACGCGUCUCCCUCCUAAGGAGAAGACUGCGGGUUCGAGUCCCGUACGGAACG

The record followed here is the RNAGym collection of RNA variant scans (doi:10.1126/science.aae0568).

Fewer inactive variants are shown than the library holds.

The data set covers variants of B1. Briefly: yeast fitness relative to wild type (ratio to wild type); higher = fitter; tRNA-Arg(CCU), competitive growth, 37 C, YPD. The essentials: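 Genotype frequency changes were the basis for Darwinian fitness relative to wild type. The frequencies came from 100-nucleotide paired-end sequencing of gene amplicons from the start population and each end population of pooled yeast strains with tRNA-Arg(CCU) gene variants at the native locus. Competition ran in YPD at 37°C for 24 hours in six replicates, genotypes needed ≥ 100 starting reads, and estimates < 0.5 were set to 0.5.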
With GAUCCGUUGGGGUAAUGGUAACGCGUCUCCCUCCUAAGGAGAAGACUGCGGGUUCGAGUCCCGUACGGAACG [U2A C11G], the yeast fitness was 0.647. Consider GUUCAGUUGGCAUAAUGGUAACGCGUCUCCCUCCUAAGGAGAAGGCUGCGGGUUCGAGUCCCGUACGGAACG [C5A G12A A45G], for which the yeast fitness was found to be 0.551. For the variant GUCCCGUUGGCGUAAUGGUAACGCGUCUCCCUCCUAAGGAGAAGACUGCGGGUUCGAGUCCCGUACGGAGCG [U3C A70G], the yeast fitness was 0.944. On to GGUCCGUUGGCGUAAUGGUAACGCGUUUCCCUCCUAAGGGGAAGACUACGGGUUCGAGUCCCGUACGGAACG [U2G C27U A40G G48A], for which the yeast fitness was 0.576. On to GUUCCGUUGGCGUAAUGGUAACGCCUCUGCCUCCUAAGGAAAAGACUGUGGGUUCGAGUCCCAUGUGGAACG [G25C C29G G41A C49U G63A A65G C66U], for which the yeast fitness was ≤ 0.5. For GUUCCGUUGGCGUAAUGGUAACGCGUCUCCCUCCUAAGGAGAAGACUGCGCGUUCAAGUCCGGUAAGGAGCG [G51C G56A C62G C66A A70G], the yeast fitness was ≤ 0.5. Consider GUUCCAUUGACGUAAUGGUAACGCGUCUCCCUCCUAAGGAGAAGGCUGCGGGUUCGAGUCCCGUACGGAACG [G6A G10A A45G], for which the yeast fitness amounted to 0.647. In the case of GUUCGGUUGGCGUAAUGGUAUCGCGUCUCCCUCCUAAGGAGAAGACUGUGGGUUCGAGUCCCGUACGGAACG [C5G A21U C49U], the yeast fitness was ≤ 0.5. To GCUCCGUUGGCGUAAUGGCAACGCGUCUCCCUCCUAAGGAGAAGACUGCGGGUUCGCGUCCCGUACGGAACG [U2C U19C A57C] belongs 0.642.

Turning to GUUCCGUUGGCGUAUUGGUAACGCGUCUCCCUCCUAAGCAGAAGACUGCGGGUUCGAGUCCCGUACGGAACG [A15U G39C], the yeast fitness was 0.597. As to GCUCCGUUGGCGUAAUGGUAACGCGUCUCCCUCCUAAGGCGAAGACUGCGGGUUCGAGUCCCGUACGGAACG [U2C A40C], the yeast fitness was 0.851.

For GUUCCGUUGGCGUAAUGGUAACGCGUCUCCCUCCUAAGGAGAAGGCUGCGGGUUCGAAUCCCGUACGGUACG [A45G G58A A69U], the yeast fitness was 0.738.

With GUUCCGUUGGCGUAAUGGUAACGUGUCUCCCUCCUAAGGAGAAGACUGCGGGUUAGAGUCCCGUACGGAACG [C24U C55A], the yeast fitness is 0.655. Turning to GUUCCGUUGGCGUAAUGCUAACGCGUCUCCCUCCUAAGGAGAAGUCUGCCGGUUGGAGUCCCGCACGGAACG [G18C A45U G50C C55G U64C], the yeast fitness was ≤ 0.5. Then GUUCCGUUAGCGUAAUCGUUACGCGUCUCCCUCCUAAGGAGAAGACUGCGGGUACGAGUCUCGUACGGAACG [G9A G17C A20U U54A C61U], with ≤ 0.5; and GUUCCGUUGGCGUAAUGGUCACGCGUCUCCCUCCUAAGGAGAAGACUGCGGCUUCGAGUCGCGUACGGAACG [A20C G52C C61G], with ≤ 0.5.

As to GUUCCGGUGGCGUAAUGGUAACGCGUCUCCCUCCUAAGGAGACGACUGCGGGUUCGACUCCCGUACGGAACG [U7G A43C G58C], the yeast fitness amounted to 0.648. In the case of GUUACGUUGGUGUAAUGGUAACGCGUCUCCCUCCUAAGGAGAAGACUGCGGGUUCCAGUCCGGUACGCAACG [C4A C11U G56C C62G G68C], the yeast fitness was ≤ 0.5. As to GUUCCGUUGGCGUAAUGGUCACGCGUCUCCCUCUUAAGGAGAAGACUGCGGAUUCGAGUCCUGUACGGAACG [A20C C34U G52A C62U], the yeast fitness is ≤ 0.5. Take GUUCCGUUGGCGUAAUGGUAACGCGUGUCCCUCCUAAGGAGAAGAUUGCGGGUUCGAGUCCCGUACGGCACG [C27G C46U A69C]: the yeast fitness worked out at 0.735. Consider GAUCCGUUGGUGUAAUGGGAACGCGUCUCCCUCCUAAGGAGAAGACUGCGGGUUCGAGUCCCGUACGGAACG [U2A C11U U19G], for which the yeast fitness came out at 0.647.

For the variant GAUCCGUUGGGGUAAUGGUAACGCGUCUCCCUCCUAAGGAGAAGACUGCGGGUUCGAGUCACGUACGGAACG [U2A C11G C61A], the yeast fitness is ≤ 0.5.

GUUCCGUUGGCGAAAUGGUACCGCGUCUCCCUCCUAGGGAGGAGACUGCGGGUUCGAGUCCCGUACGGAACG [U13A A21C A37G A42G]: the yeast fitness is ≤ 0.5. As for GUUCCGUUGGCGUAAUGGUAACGCGUCUCCCUCCUAAGGAGAAGCCUGGGGGUUCGAGUCCCGUACGGAACG [A45C C49G], the yeast fitness is 0.721. As to GUUCCGUUGGCGUAAUGGUAACGCGUCUCCCUCCUAAGGAGAAGACUGGGGGUUCGGGUCCCGUACGGAACG [C49G A57G], the yeast fitness stood at 0.719. As for GGUCCGUUGGCGUAAUGGUAACGCGUCUCCCUCCUAAAGAGAAGACUGCGGGUUCGAGUCCCGUACGGCACG [U2G G38A A69C], the yeast fitness came to 0.531.

For GUUCCGUUCGCGUAAUGCUAACGCGUCUCCCUCCUAAGGAGAAGACUGGGGGUUCGAGUCCCGUUCGGAACG [G9C G18C C49G A65U], the yeast fitness is 0.553. Take GUUCCGUUGGUGUAAUGGUAACGCGUCUCCCUCCUAAGGGGAAGAAUGCGGGUUCGAGUCCCGUACGGAACG [C11U A40G C46A]: the yeast fitness came to 0.792. Then GUUGCGUUGACGUAAUGGUAGCGCGUCUCCCUCCUAAGGAGAAGACUGCGGGUUCGAGUCCCGUACGGAACG [C4G G10A A21G], with 0.547; and GUUCCGAUGGCGUAAUGAGAACGCGUCUCCCUCCUAAGGAGAAGACUGCGGGUUCGAGUCCAGUACGGAACG [U7A G18A U19G C62A], with 0.633; and GUUCCGUUGGCAUAAUAGUAACGCGUCUUCCUCCUAAGGAGAAGACUGCGGGUUCGAGUCCCGUACGGAACG [G12A G17A C29U], with ≤ 0.5.

On to GUUCCGUUGGCGUAAUCGUAACGCGUCUCCCUCCUAAGGAGAAGAGUGCGGGUUUGAGUCCCGUACGGAACG [G17C C46G C55U], for which the yeast fitness was 0.571. Take GUUUCGUUGGCGUAAUGGUAACGCGUCUCCCUCCUAAGGACAAGACUGCGGGUUCGAGUCCCGUGCGGAACG [C4U G41C A65G]: the yeast fitness was 0.65. Then GUUCCGAUCGCGUAAUCGUAACGCGUCUCCCUCCUAAGGAGAAGACUACGGGUACGAGUCCCGUACGGAACG [U7A G9C G17C G48A U54A], with ≤ 0.5. Take GUUCCAUUGGCGUAAUGGUAAUGCGUCUCCCUCCUAAGGAGCAGACUGCGGGUUCGAGUCCCGUACGGAACG [G6A C22U A42C]: the yeast fitness is 0.605. As for GUUCCGUUGGGGUAAUGGUAACGCGUCUCCCUCCUAAGGAGAAGACUGCGGGUUCGAGUCCCGUACGAAACG [C11G G68A], the yeast fitness was found to be 0.64. As for GUUUCGUUGGCGUAAUGGUAACGCAUCUCCCUCCUAAGGAAAAGACUGCGGGUUCCAGUCCCGUCCGGAACG [C4U G25A G41A G56C A65C], the yeast fitness was ≤ 0.5. Consider GUUCCGUUGGCGUAAUGGUAACGCGUAUCCCUCCUAAGGAGAAGACUGCGGGUACGAGUCCCGUACGGAACG [C27A U54A], for which the yeast fitness turned out to be 0.727.
